# Sampled rows, rich in hits. Any-hit rate of the full collection: about 1.8%.
# TLR4-MyD88 BLA: blocks binding of human TLR4 to MyD88; O00206+Q99836; HeLa CL3-4 TLR4/MyD88 BLA complementation, FRET ratio; inhibition, % at 8.4 µM; hit rate 0.18% among 200,000; AID 861; in the data active = inhibition above about 25%;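 also: 0% = vehicle and 100% = reference inhibitor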
# TLR9-MyD88 block: blocks human TLR9 binding to MyD88. CHO BLA complementation TLR9-MyD88, CCF4 FRET ratio. inhibition, % at 4.98 µM. hit rate 0.21% among 340,000. AID 504734;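 active = inhibition above the mean over all tested compounds plus 3 SD, cut at about 21% in these data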;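 also: 0% = DMSO only wells and 100% = clavulanate BLA inhibitor control wells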
# NOD2-RIPK2 inh: inhibitors of human NOD2-RIPK2 interaction | CHO BLA complementation NOD2-RIPK2, CCF4 ratio | AID 624267 | inhibition, % at 4.98 µM | hit rate 0.38% among 360,000 | O43353; in the data active = inhibition above about 21%;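 also: 0% = vehicle only and 100% = reference blocker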
# MC4R barr agon: activates human MC4R beta-arrestin recruitment; P32245; AID 540308; U2OS MC4R beta-arrestin complementation, luminescence; percent of melanotan II response, DMSO zero; activation, % at 8.9 µM; hit rate 0.98% among 360,000;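 active = activation above a per-plate cutoff, the mean activation of sample wells on that plate plus 3 SD, cut at about 8% in these data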
# MC4R antag cAMP: blocks human MC4R cAMP signaling; AID 540295; inhibition, % at 6.5 µM; MC4R-expressing cells, MTII-stimulated cAMP, LANCE TR-FRET; hit rate 0.48% among 360,000;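 active = inhibition above its plate's cutoff, the mean of tested wells on that plate plus 3 SD, cut at about 29% in these data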;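 also: 0% = Melanotan II alone and 100% = Melanotan II plus saturating MCL0020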
#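 Assay system: U2OS cells stably expressing human melanocortin 4 receptor (MC4R) / Dosing: 6.5 µM / Timing: compound 30 min, challenge 1 h, detection 1 h / Measured by: Eu-cAMP/anti-cAMP TR-FRET, emission 671 nm / Replicates: singlicate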
# TLR9-MyD88 cf: TLR9-MyD88 interaction inhibition, confirmation. shares compounds with TLR9-MyD88 block. CHO TLR9/MyD88 BLA complementation, CCF4 FRET ratio. inhibition, % at 4.98 µM. hit rate 51% among 680;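 active = mean inhibition across three repeats above about 21% taken from the earlier screen, limit read from the data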;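 also: blue over green emission ratio reports constitutive TLR9 MyD88 association via BLA complementation; 0% = DMSO vehicle wells and 100% = clavulanate BLA inhibitor wells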
# BLA counter-1: non-selective beta-lactamase inhibitors in TLR9-MyD88 counter-screen | shares compounds with TLR9-MyD88 block | CHO-BLA cells, CCF4 FRET ratio, BLA reporter | inhibition, % at 4.98 µM | hit rate 7% among 680;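 active = mean inhibition above a 50% cutoff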;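 also: counterscreen of TLR9-MyD88 hits on CMV-driven BLA in CHO-K1 cells; 0% = DMSO alone and 100% = clavulanate blocking BLA; higher means less blue over green ratio so more BLA blockade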
# TLR9 CHO tox: CHO cell toxicity counter-screen for TLR9-MyD88 inhibitors; shares compounds with TLR9-MyD88 block; TLR9-MyD88 CHO cells cytotoxicity, luminescence; inhibition, % at 4.98 µM; hit rate 39% among 680; AID 588336; in the data active = inhibition above about 11%
# cAMP nonselect: counter-screen for MC4R antagonists: nonselective cAMP signaling inhibitors; hit rate 26% among 1,600; inhibition, % at 6.5 µM; parental U2OS, forskolin cAMP, LANCE TR-FRET; AID 602193; shares compounds with MC4R antag cAMP;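 active = mean inhibition over triplicates above the low-control well mean plus 3 SD, set per campaign, cut at about 13% in these data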;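 also: signal is single emission at 671 nm which falls as cellular cAMP rises; 0% = forskolin-stimulated wells and 100% = buffer without forskolin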
# MC4R cAMP antag: human MC4R cAMP antagonism confirmation; shares compounds with MC4R antag cAMP; MC4R-expressing cells, MTII-stimulated cAMP, TR-FRET; inhibition, % at 6.5 µM; hit rate 27% among 1,600; in the data active = inhibition above about 29%;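 also: 0% = agonist stimulated wells alone and 100% = agonist stimulated wells plus saturating reference antagonist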
# NOD2-RIPK2 conf: confirmation of human NOD2-RIPK2 interaction inhibitors | shares compounds with NOD2-RIPK2 inh | inhibition, % at 4.98 µM | AID 624370 | CHO cells, NOD2-RIPK2 BLA complementation, CCF4 FRET | hit rate 70% among 1,200;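 active = mean inhibition across replicates above a set limit taken from the earlier primary screen, cut at about 21% in these data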;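 also: 0% = DMSO-only wells and the high end = clavulanate BLA-blocked wells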
# BLA counter-2: hits BLA reporter in NOD2-RIPK2 inhibitor counterscreen. shares compounds with NOD2-RIPK2 inh. CHO BLA reporter, CCF4 FRET ratio. inhibition, % at 4.98 µM. hit rate 57% among 1,200. AID 624371;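 active = mean inhibition above the low-control mean inhibition plus three low-control SD, cut at about 11% in these data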;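 also: 0% = DMSO only wells and 100% = clavulanate high control wells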
# Starred values were filed as active, the others as inactive; . = not tested or not shown; ! = repeats disagree.
SMILES,TLR4-MyD88 BLA,TLR9-MyD88 block,NOD2-RIPK2 inh,MC4R barr agon,MC4R antag cAMP,TLR9-MyD88 cf,BLA counter-1,TLR9 CHO tox,NOD2-RIPK2 conf,BLA counter-2,others
COc1cc2ccc(=O)oc2c(O[C@@H]2O[C@H](CO)[C@@H](O)[C@H](O)[C@H]2O)c1O,.,40*,45*,0,2,24*!,32,-1,49*,59*,
N#Cc1ccccc1C[C@H](N)C(=O)NC[C@H]1O[C@@H](n2ccc(N)nc2=O)[C@H](O)[C@@H]1O,.,-3,-6,0,4,.,.,.,.,.,
O=c1c2cc(F)ccc2sn1-c1ccccc1,.,40*,48*,-5,12,36*,-2,97*,50*,12*,
CCn1nc(C)cc1-c1nnc(Sc2ncc([N+](=O)[O-])s2)n1C,.,29*,78*,-3,46*,42*,-1,101*,85*,19*,cAMP nonselect=28*;MC4R cAMP antag=58*
COc1ccccc1N1CCN(S(=O)(=O)c2ccc3nc(-c4ccccc4)[nH]c3c2)CC1,-3,0,11,1,-1,.,.,.,.,.,
CCCN(CC(=O)Nc1ccccc1C)C(=O)c1cnc(C)cn1,.,-12,-5,-2,13,.,.,.,.,.,
c1ccc2c3n(nc2c1)CCCO3,.,-16,6,-1,0,.,.,.,.,.,
CSc1cccc(NC(=S)NC(=O)c2cccnc2)c1,.,3,-10,-2,18,.,.,.,.,.,
O=C1CCCCC/C1=N/Nc1ccc(OCc2ccccc2)cc1,.,-1,0,0,6,.,.,.,.,.,
CCCCCNC(=O)C(C1CC1)n1c(=O)c(-c2ccco2)nc2ccccc21 (centres undefined),.,.,7,.,.,.,.,.,.,.,
CC(=O)C1=NN(c2ccccc2)C(c2ccc3c(c2)OCO3)N1c1ccc(N2CCOCC2)cc1 (centres undefined),-6,0,7,1,3,.,.,.,.,.,
O=c1oc2ccccc2c(Cl)c1CN1CCCCC1,-7,23*,40*,-1,-6,75*,17,96*,95*,14*,
Cc1ccc(NC(=O)c2ccc(NCCCN3CCOCC3)c([N+](=O)[O-])c2)cc1Cl,7,8,3,-1,-7,.,.,.,.,.,
Oc1c(Cl)cc(Cl)cc1/C=N/NC(=S)NC1CC2C=CC1C2 (centres undefined),.,24*,49*,-3,1,24*,28,17*,43*,62*,
CCc1cccc2cc3c(N)c(C(=O)Nc4ccc(S(=O)(=O)N5CCCC5)cc4)sc3nc12,8,30*,33*,-2,8,20,21,29*,42*,51*,
CCC/C(C#Cc1ccc(N(C)C)cc1)=C1/c2ccccc2C(=O)N1c1ccccc1,.,29*,40*,0,5,56*,57*,3,49*,60*,
CCCn1cc(NC(=O)c2cc(-c3ccccc3)on2)cn1,5,11,9,3,1,.,.,.,.,.,
COc1ccc(NC(=O)C(C2CC2)n2c(=O)c(-c3ccco3)nc3ccccc32)cc1 (centres undefined),.,.,-9,.,.,.,.,.,.,.,
CCN1C(=O)c2cccc3c(N)ccc(c23)C1=O,.,25*,27*,1,-51,13,13,2,35*,35*,
COC(=O)c1cn[nH]c1NC(=S)Nc1ccc(C)cc1Cl,-8,23*,50*,-2,-1,8,4,4,27*,12*,
Cc1ccccc1NC(=O)Cc1nc(COC(=O)c2ccc(S(C)(=O)=O)c([N+](=O)[O-])c2)cs1,.,25*,45*,-6,-43,17,6,84*,50*,11*,
CN(C)c1ccc(/C=C/c2nc3ccccc3c(=O)n2-c2ccc(C(=O)O)cc2)cc1,.,40*,34*,0,15,25*,27,1,60*,65*,
Cn1nc(C(=O)NNC(=O)C2CSC3(C)CCC(=O)N23)c2ccccc2c1=O (centres undefined),.,0,-9,-4,11,.,.,.,.,.,
COc1ccc(C2C=C(c3ccccc3)Nc3ncnn32)cc1 (centres undefined),14,39*,46*,3,-1,4,8,-1,-3,-4,
Cc1noc2ncnc(Sc3c(Cl)cccc3Cl)c12,10,23*,37*,0,3,22*,6,8,34*,-13,
SMILES,TLR4-MyD88 BLA,TLR9-MyD88 block,NOD2-RIPK2 inh,MC4R barr agon,MC4R antag cAMP,TLR9-MyD88 cf,BLA counter-1,TLR9 CHO tox,NOD2-RIPK2 conf,BLA counter-2,others
CCC1CCCCN1S(=O)(=O)c1ccc(NC(=O)c2ccncc2)cc1 (centres undefined),.,-2,5,-4,5,.,.,.,.,.,
C[C@@H]1CN([C@H](C)CO)S(=O)(=O)c2ccc(-c3ccc(C(=O)N(C)C)cc3)cc2O[C@H]1CN(C)C(=O)Cc1ccccn1,.,2,-14,1,4,.,.,.,.,.,
CC(=O)Nc1ccc(NC(=O)c2nc(S(=O)(=O)Cc3ccccc3)ncc2Cl)cc1,.,34*,51*,-4,18,36*,30,95*,50*,34*,
COc1ccc(NC(=O)/C(Cl)=C(/Cl)S(=O)(=O)Cc2ccccc2)cn1,10,28*,56*,-3,56*,21*,20,99*,68*,23*,cAMP nonselect=34*;MC4R cAMP antag=49*
Oc1ccc(/C=C/c2ccc3cccc(O)c3n2)cc1Br,.,27*,27*,0,23,10,14,2,39*,47*,
CCc1nc(N)nc(N)c1-c1ccc(Cl)c(N=[N+]=[N-])c1,.,-7,-4,-1,-9,.,.,.,.,.,
COc1cc(C(O)c2nc(-c3cccc(C(C)C)c3)cs2)ccc1F (centres undefined),.,.,2,3,-2,.,.,.,.,.,
CCc1nc2ccc(C(=O)N(C)CC(=O)Nc3cccc(F)c3)cc2nc1CC,.,0,-10,-3,8,.,.,.,.,.,
Nc1c(Cl)cc(-c2[nH]c3cc(C(=O)NCCO)ccc3c(=O)c2O)cc1Cl,.,21*,28*,-1,-26,11,18,5,35*,38*,

# Bioassay records (PubChem)
